Compound activity from PubChem.
Candida biofilm: kills Candida albicans biofilms | C. albicans biofilm + clotrimazole, Alamar Blue | inhibition, % at 6 µM | 0.14% of 85,000 active | AID 834;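 active means inhibition above 20%; inactive means inhibition below 20%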;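 further: preformed 24 hr biofilms exposed to compound for 48 hr; 0% = biofilm without compound and 100% = blank killed by clotrimazole plus chlorhexidine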
DAT uptake mod: changed human dopamine transporter uptake under cocaine IC80; Q01959; LLC-PK1 hDAT cells, [14C]-dopamine uptake with cocaine IC80; actives deviate in either direction; B-score at 10 µM; 1.3% of 110,000 active; AID 449768;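 active means Z score or B-score, a plate-position-corrected score, falls beyond the plate's 99.7% confidence bounds, in either direction; inactive means both scores lie inside the 99.7% bounds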;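 further: scored against the spread of the other compound wells on the same plate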
AP complement: orthogonal test for alternative complement pathway inhibitors | Human serum alternative complement pathway, LPS-coated ELISA, C3 deposition; tested in compound mixtures | 0.08% of 62,000 active | inhibition, % at 5 µM;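 active means inhibition above 30% in each of the two pooled mixtures holding the compound, so the lower value exceeds 30%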;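 further: 0% = serum in Mg-EGTA without compound and 100% = EDTA serum blank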
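Medium: diluted human serum in Mg2+-EGTA GVB++. Assay system: human serum complement alternative pathway, C3 deposition onto LPS. Also added: Plate-bound LPS. Technique: Anti-C3 ELISA, OD 450 nm. Measure: percent inhibition. Incubation: 1 h at 37 °C. Dosing: 5 µM each compound, pools of ten, 50 µM per pool.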
MMP13 inh: MMP13 (human) collagenase inhibition; inhibition, % at 4 µM; MMP-13 fTHP FRET cleavage, Mca fluorescence; 0.07% of 65,000 active;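 active means inhibition above the mean of compound-free control plate wells plus 3 SD, cut at about 14% in these data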;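 further: 0% = DMSO wells and 100% = wells with reference MMP-13 inhibitor after basal subtraction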
D1 mod: allosteric modulators of human D1 dopamine receptor. 5.9% of 58,000 active. P21728. B-score at 10 µM. HEK293 D1, CRE-luciferase, dopamine EC30 potentiation; actives deviate in either direction;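 active means luminescence count or its row- and column-corrected plate score outside the 99.7% band of the plate's sample wells, on either side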
Target sequence (P21728 whole entry, looked up): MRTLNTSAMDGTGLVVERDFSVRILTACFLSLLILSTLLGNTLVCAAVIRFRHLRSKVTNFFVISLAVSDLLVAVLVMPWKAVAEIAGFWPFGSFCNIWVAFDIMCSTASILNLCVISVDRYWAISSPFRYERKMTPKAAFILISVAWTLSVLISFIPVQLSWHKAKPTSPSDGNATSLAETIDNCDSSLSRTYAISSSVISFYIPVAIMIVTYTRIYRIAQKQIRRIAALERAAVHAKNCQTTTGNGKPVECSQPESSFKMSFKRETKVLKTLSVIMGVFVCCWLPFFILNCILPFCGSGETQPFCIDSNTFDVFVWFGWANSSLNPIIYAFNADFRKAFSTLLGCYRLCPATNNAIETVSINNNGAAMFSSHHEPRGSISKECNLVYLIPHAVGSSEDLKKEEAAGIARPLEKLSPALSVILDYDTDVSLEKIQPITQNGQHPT
* marks the source's active call; other numbers are inactive results; i = inactive; x = not tested or not shown; ! = not confirmed by another sample. The full list was thinned out, with hits kept by preference.

SMILES	Candida biofilm	DAT uptake mod	AP complement	MMP13 inh	D1 mod
CCC(C)(C)NC(=O)C(c1ccco1)N(C(=O)CNC(=O)c1cccs1)c1cccnc1 (stereo unspecified)	2	-8.2*	x	x	x
c1ccc(-c2noc(-c3ccc4ccccc4c3)n2)nc1	1	0.26	15	-21	-4.4*
CCCNC(=O)c1onc(CSc2ccc(Cl)cc2)c1C(=O)NCCC(C)C	x	0.025	x	x	x
O=C(CS(=O)(=O)c1c[nH]c2ccccc12)Nc1ccc2c(c1)OCCO2	5	1.2	4	-2	0.78
C/C=C/C=[N+](\[O-])C(C)/C(=N/O)c1ccc(F)cc1 (stereo unspecified)	11	-0.0047	-3	2	-5.7*
Cc1ccc(NC(=O)CSc2nc3nc(C)cc(C)c3c(=O)[nH]2)cc1	-1	0.23	9	4	3.9*
Cc1ccc(S(=O)(=O)C/N=C(/NC(=S)N(c2ccccc2)c2ccccc2)c2ccccc2)cc1	2	1.1	x	x	x
Cc1ccc(CN2[C@@H](CC(C)C)COCCS2(=O)=O)cc1	x	0.63	x	x	x
N#Cc1sc2nc3c(c(-c4cccnc4)c2c1N)CCC3	6	-1.4	6	1	5.2*
COC(=O)C1=C(C(=O)OC)[C@@H]2Nc3ccccc3[C@@]23C[C@@H](C(=O)OC)N(C(=O)C2CCC2)C3=N1	x	0.66	x	x	x
CCOC(=O)Cn1cc(C=O)c2ccccc21	-3	-10*	x	x	x
O=C(Nc1ccc2c(c1)C(=O)N(c1ccccc1)C2=O)C1CCCO1 (stereo unspecified)	8	0.98	x	x	x
N#C/C(=N\O)c1nc(-c2ccccc2)cs1	8	-5.2*!	x	2	x
NC(=O)c1ccsc1NC(=O)CSc1ccccc1F	7	-0.84	10	8	-3.5*
Cc1ccc(/C=[N+](/[O-])C2SC(=S)N(C)C2(C)C)cc1 (stereo unspecified)	3	-0.25	x	x	x
Cc1ccc(S(=O)(=O)CC2CSc3nc4ccccc4n32)cc1 (stereo unspecified)	x	-0.79	x	x	x
Cc1ncc(CCl)c2c1OC(C)(C)OC2	6	0.21	x	x	x
CC1(C)OC(=O)C(=CNc2cccc(C(=O)O)c2)C(=O)O1	3	-7*	20	-12	-0.1
COc1ccc(N2CCN(C(=O)c3cc4c(-c5cccc(OC)c5)nn(C)c4s3)CC2)cc1	3	2*	11	-1	1.2
Cn1cc([N+](=O)[O-])c(C(=O)Nc2ccc(Br)cn2)n1	x	-0.61	x	x	x
CCCc1nnc(NC(=O)c2ccncc2)s1	8	-0.94	9	4	-0.43
CCc1cc2c(CN3CCN(C)CC3)cc(=O)oc2cc1O	6	-9.5*	21	-285	-0.82
O=C(Nc1nc(=S)ss1)c1ccc(Cl)cc1Cl	-4	-0.36	x	x	x
COc1ccc(S(=O)(=O)Nc2ccc(N(C)C(C)=O)cc2)cc1	42*	-1.1	x	x	x
Cn1c(=O)c2c(nc(CN3CCN(C(=O)c4ccco4)CC3)n2CCCc2ccccc2)n(C)c1=O	13	x	14	17*	-0.15
SMILES	Candida biofilm	DAT uptake mod	AP complement	MMP13 inh	D1 mod
COc1cc2c(cc1NC(=O)COc1ccc3ccccc3c1)oc1ccccc12	x	-7.8*	x	x	x
CC(=O)Nc1ccc(S(=O)(=O)c2ccc(N)cc2)cc1	2	2*	11	1	0.22
Cc1nc(N)sc1-c1csc(Nc2ccc(Cl)cn2)n1	1	4.5*	0	16*	1.1
Cc1ccc(S(=O)(=O)NC(C)(C)CSc2nnc(Nc3ccccc3)s2)cc1	5	-8.1*	x	x	x
CCOC(=O)N1CCN(c2ncnc3c2[nH]c2ccc(F)cc23)CC1	x	0.17	x	x	x
CC(=O)c1c(C)[nH]c(C(=O)N2c3ccccc3CC2C)c1C (stereo unspecified)	27*	0.92	11	4	0.031
COC(=O)c1ccc(-n2nnnc2SCC(=O)N2CCCCC2)cc1	6	-0.17	-1	0	2.7
CC(C)(C)Cc1nnc(NS(C)(=O)=O)s1	8	-0.69	x	x	x
CCOC(=O)c1ccc(NC(=O)c2c(N)n(Cc3ccccc3)c(=O)[nH]c2=O)cc1	x	-0.83	x	x	x
NC(=O)c1cc2ccc(O)cc2oc1=NCc1ccccc1	x	1.5	12	i	x
Cc1cccc(NC(=O)CCN2CCOCC2)c1	2	-0.5	38*	-2	0.54
CC1(C)OC(=O)C(=CNc2ccccc2)C(=O)O1	8	0.033	7	2	-0.44
COc1cc(C2N(c3ccccn3)C(=O)C3CCCN32)cc(OC)c1OC (stereo unspecified)	5	-7.9*	11	-2	-0.37
